Test results: ChEMBL document CHEMBL4823277, “Novel chalcone-conjugated, multi-flexible end-group coumarin thiazole hybrids as potential antibacterial repressors against methicillin-resistant Staphylococcus aureus” (Eur J Med Chem, 2021)
In brackets after ≈: the same amount, converted by molar mass.

Assays:
Format in all cases: functional
Staphylococcus aureus [1] = experiment: Antibacterial activity against Staphylococcus aureus ATCC 25923 by microbroth dilution method
Klebsiella pneumoniae [2] = experiment: Antibacterial activity against Klebsiella pneumonia by microbroth dilution method
Pseudomonas aeruginosa [3] = experiment: Antibacterial activity against Pseudomonas aeruginosa by microbroth dilution method
Escherichia coli [4] = experiment: Antibacterial activity against Escherichia coli ATCC 25922 by microbroth dilution method
Staphylococcus aureus [5] = experiment: Antibacterial activity against methicillin-resistant Staphylococcus aureus N315 by microbroth dilution method
How it was run: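 Minimum inhibitory concentration against MRSA N315 determined by micro broth dilution in microdilution plates.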

Staphylococcus aureus [6] = experiment: Antibacterial activity against Staphylococcus aureus ATCC 29213 by microbroth dilution method
Acinetobacter baumannii = experiment: Antibacterial activity against Acinetobacter baumannii by microbroth dilution method
Enterococcus faecalis [7] = experiment: Antibacterial activity against Enterococcus faecalis by microbroth dilution method
Escherichia coli [8] = experiment: Antibacterial activity against Escherichia coli by microbroth dilution method
Staphylococcus aureus [9] = experiment: Antibacterial activity against Staphylococcus aureus by microbroth dilution method
Pseudomonas aeruginosa [10] = experiment: Antibacterial activity against Pseudomonas aeruginosa ATCC 27853 by microbroth dilution method
Klebsiella pneumoniae [11] = experiment: Potentiation of(Z)-4-((bis(2-hydroxyethyl)amino)methyl)-7-((1-(4-methoxyphenyl)-3-oxo-3-(thiazol-2-yl)prop-1-en-2-yl)oxy)-2H-chromen-2-one-induced antibacterial activity against Klebsiella pneumoniae assessed as (Z)-4-((bis(2-hydroxyethyl)amino)methyl)-7-((1-(4-methoxyphenyl)-3-oxo-3-(thiazol-2-yl)prop-1-en-2-yl)oxy)-2H-chromen-2-one MIC
Escherichia coli [12] = experiment: (§1) Potentiation of (Z)-4-((bis(2-hydroxyethyl)amino)methyl)-7-((1-(4-methoxyphenyl)-3-oxo-3-(thiazol-2-yl)prop-1-en-2-yl)oxy)-2H-chromen-2-one-induced antibacterial activity against Escherichia coli assessed as (Z)-4-((bis(2-hydroxyethyl)amino)methyl)-7-((1-(4-methoxyphenyl)-3-oxo-3-(thiazol-2-yl)prop-1-en-2-yl)oxy)-2H-chromen-2-one MIC
Enterococcus faecalis [13] = experiment: as §1, with “Enterococcus faecalis” for “Escherichia coli”
Staphylococcus aureus [14] = experiment: as §1, with “methicillin resistant Staphylococcus aureus N315” for “Escherichia coli”

Compound | MIC (Staphylococcus aureus [1]) [µM] | MIC (Klebsiella pneumoniae [2]) [µM] | MIC (Pseudomonas aeruginosa [3]) [µM] | MIC (Escherichia coli [4]) [µM] | MIC (Staphylococcus aureus [5]) [µM] | MIC (Staphylococcus aureus [6]) [µM] | MIC (Acinetobacter baumannii) [µM] | MIC (Enterococcus faecalis [7]) [µM] | MIC (Escherichia coli [8]) [µM] | MIC (Staphylococcus aureus [9]) [µM] | MIC (Pseudomonas aeruginosa [10]) [µM] | MIC (Klebsiella pneumoniae [11]) | MIC (Escherichia coli [12]) | MIC (Enterococcus faecalis [13]) | MIC (Staphylococcus aureus [14])
Cc1ccc2c(/C=C(\Oc3ccc4c(CN(CCO)CCO)cc(=O)oc4c3)C(=O)c3nccs3)c[nH]c2c1 | 7 (≈ 3.82 µg/mL) | 235 (≈ 128 µg/mL) | 117 (≈ 63.8 µg/mL) | 235 (≈ 128 µg/mL) | 117 (≈ 63.8 µg/mL) | 117 (≈ 63.8 µg/mL) | 117 (≈ 63.8 µg/mL) | 15 (≈ 8.18 µg/mL) | 235 (≈ 128 µg/mL) | 29 (≈ 15.8 µg/mL) | 59 (≈ 32.2 µg/mL) | – | – | – | –
CCn1cc(C(=O)O)c(=O)c2cc(F)c(N3CCNCC3)cc21 [NORFLOXACIN] | 3 (≈ 0.958 µg/mL) | 13 (≈ 4.15 µg/mL) | 25 (≈ 7.98 µg/mL) | 25 (≈ 7.98 µg/mL) | 25 (≈ 7.98 µg/mL) | 6 (≈ 1.92 µg/mL) | 25 (≈ 7.98 µg/mL) | 25 (≈ 7.98 µg/mL) | 50 (≈ 16 µg/mL) | 6 (≈ 1.92 µg/mL) | 3 (≈ 0.958 µg/mL) | 0.203 10^-3mM | 0.781 10^-3mM | 0.781 10^-3mM | 0.781 10^-3mM
O=C(COc1ccc2c(CN(CCO)CCO)cc(=O)oc2c1)c1nccs1 | 633 (≈ 256 µg/mL) | 316 (≈ 128 µg/mL) | 633 (≈ 256 µg/mL) | 633 (≈ 256 µg/mL) | 20 (≈ 8.09 µg/mL) | 1270 (≈ 512 µg/mL) | 633 (≈ 256 µg/mL) | 316 (≈ 128 µg/mL) | 316 (≈ 128 µg/mL) | 316 (≈ 128 µg/mL) | 1270 (≈ 512 µg/mL) | – | – | – | –
O=C(/C(=C/c1c[nH]c2ccccc12)Oc1ccc2c(CN(CCO)CCO)cc(=O)oc2c1)c1nccs1 | 120 (≈ 63.8 µg/mL) | 60 (≈ 31.9 µg/mL) | 241 (≈ 128 µg/mL) | 241 (≈ 128 µg/mL) | 15 (≈ 7.97 µg/mL) | 120 (≈ 63.8 µg/mL) | 482 (≈ 256 µg/mL) | 60 (≈ 31.9 µg/mL) | 241 (≈ 128 µg/mL) | 120 (≈ 63.8 µg/mL) | 482 (≈ 256 µg/mL) | – | – | – | –
O=C(/C(=C/c1ccccc1Cl)Oc1ccc2c(CN(CCO)CCO)cc(=O)oc2c1)c1nccs1 | 486 (≈ 256 µg/mL) | 972 (≈ 512 µg/mL) | 486 (≈ 256 µg/mL) | 243 (≈ 128 µg/mL) | 61 (≈ 32.1 µg/mL) | 486 (≈ 256 µg/mL) | 486 (≈ 256 µg/mL) | 121 (≈ 63.8 µg/mL) | 972 (≈ 512 µg/mL) | 121 (≈ 63.8 µg/mL) | 243 (≈ 128 µg/mL) | – | – | – | –
O=C(/C(=C/c1ccc(Cl)cc1)Oc1ccc2c(CN(CCO)CCO)cc(=O)oc2c1)c1nccs1 | 243 (≈ 128 µg/mL) | 486 (≈ 256 µg/mL) | 61 (≈ 32.1 µg/mL) | 486 (≈ 256 µg/mL) | 121 (≈ 63.8 µg/mL) | 243 (≈ 128 µg/mL) | 243 (≈ 128 µg/mL) | 243 (≈ 128 µg/mL) | 486 (≈ 256 µg/mL) | 243 (≈ 128 µg/mL) | 243 (≈ 128 µg/mL) | – | – | – | –
O=C(/C(=C/c1c[nH]c2cc(Cl)ccc12)Oc1ccc2c(CN(CCO)CCO)cc(=O)oc2c1)c1nccs1 | 57 (≈ 32.3 µg/mL) | 57 (≈ 32.3 µg/mL) | 226 (≈ 128 µg/mL) | 226 (≈ 128 µg/mL) | 57 (≈ 32.3 µg/mL) | 57 (≈ 32.3 µg/mL) | 113 (≈ 64 µg/mL) | 57 (≈ 32.3 µg/mL) | 226 (≈ 128 µg/mL) | 113 (≈ 64 µg/mL) | 113 (≈ 64 µg/mL) | – | – | – | –
O=C(/C(=C/c1ccc(Cl)cc1Cl)Oc1ccc2c(CN(CCO)CCO)cc(=O)oc2c1)c1nccs1 | 456 (≈ 256 µg/mL) | 228 (≈ 128 µg/mL) | 114 (≈ 64 µg/mL) | 456 (≈ 256 µg/mL) | 7 (≈ 3.93 µg/mL) | 456 (≈ 256 µg/mL) | 114 (≈ 64 µg/mL) | 228 (≈ 128 µg/mL) | 228 (≈ 128 µg/mL) | 228 (≈ 128 µg/mL) | 228 (≈ 128 µg/mL) | – | – | – | –
